Screens from PubChem.
Only some compounds are listed: those with a hit (about 4.6% of all), similar ones and a draw of the others.
NALP1 inh – blocks the NALP1 inflammasome reconstituted in yeast; S. cerevisiae NALP1/ASC/caspase-1 growth, X-gal OD620, 72 h; inhibition, % at 10 µM; actives 0.61% (n = 280,000); in the data active means inhibition mostly above about 24%, no sharp cut-off; inactive means mostly below about 32%
Arr AP2 block – inhibitors of human beta-arrestin and AP2 interaction | FITC-arrestin peptide / GST-AP2 beads, flow cytometry; AP2 beta2 appendage carries R879A mutation | inhibition, % at 10 µM | actives 0.31% (n = 340,000) | AID 504490;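 active means inhibition above a set limit, near 3 SD of compounds lacking own fluorescence, cut at about 54% in these data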;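 further: plate controls were DMSO wells for no effect and 5 µM unlabelled arrestin peptide for full effect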
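system = GST-tagged AP2 beta2-adaptin appendage (R879A) on 4 µm glutathione beads | reagent = FITC-labelled arrestin peptide probe, 50 nM final | schedule = compound with beads 12 min RT, then probe 1 h RT | signal = HyperCyt-sampled flow cytometry, FL1 channel, ex 488/em 535 nm | read-out = percent response from loss of bead-bound FITC fluorescence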
NALP3 yeast inh – blocks the NALP3 inflammasome reconstituted in yeast. actives 0.39% (n = 330,000). inhibition, % at 10 µM. Yeast reconstituted NLRP3/ASC/caspase-1, beta-gal luminescence, 24 h;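 active means inhibition of 50% or more; inactive means inhibition below 50%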;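 further: plate controls were induced DMSO wells for no effect and uninduced yeast grown without galactose for full effect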
ALR H2O2 inh – human ALR oxidase inhibition via reduced H2O2 | purified ALR, DTT oxidation, H2O2 HRP-luminol luminescence | inhibition, % (no concentration beside the values) | actives 3.8% (n = 290,000);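 active means mean replicate inhibition above about 79%, with every replicate also reaching it, limit read from the data; inconclusive means only one of the two criteria met; inactive means mean below limit and not every replicate reaching it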
Target sequence (P55789 whole entry, looked up): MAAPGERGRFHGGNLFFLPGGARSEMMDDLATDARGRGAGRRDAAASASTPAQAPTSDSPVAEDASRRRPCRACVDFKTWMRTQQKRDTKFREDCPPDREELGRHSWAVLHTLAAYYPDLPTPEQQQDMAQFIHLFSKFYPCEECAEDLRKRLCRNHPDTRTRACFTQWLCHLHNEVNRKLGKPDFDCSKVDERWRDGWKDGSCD
PolyA inhibitor – yeast polyadenylation inhibition | activity score, % at 12 µM | actives 0.02% (n = 300,000) | S. cerevisiae SKY197-pL101 polyadenylation reporter, beta-gal luminescence; efflux-impaired pdr1/pdr3 knockout yeast; score 100 = 6 SD above DMSO;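 active means lowest replicate activity score at least 50, where 100 means six control SD above control mean; inconclusive means lowest score under 50 but half or more replicates reach 50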;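 further: yeast exposed to compound for 9 h at 30 °C; higher score means more reporter readthrough which indicates perturbed polyadenylation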
DSG3 Ab inh – inhibitors of pemphigus antibody binding to human desmoglein-3; binding (percent of control), % at 10 µM; actives 0.48% (n = 310,000); AID 588358; DSG3-coupled beads, scFv-anti-DSG3-GFP binding, flow cytometry; stronger effect = lower value;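 active means binding more than 3 SD below its plate's average and above zero; inconclusive means below that plate limit but binding exactly zero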;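 further: hits lower antibody fragment binding to DSG3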
* marks the source's active call; other numbers are inactive results; u = inconclusive; x = no result given.

SMILES | NALP1 inh | Arr AP2 block | NALP3 yeast inh | ALR H2O2 inh | PolyA inhibitor | DSG3 Ab inh
COc1ccccc1OCC(=O)Nc1ccc(S(=O)(=O)Nc2cc(C)on2)cc1 | 27 | -13 | -2 | 89* | 9 | 114
Nc1ccc(NS(=O)(=O)c2ccccc2)cc1 | -6 | -7 | 5 | 100* | 1 | 95
N#Cc1ccc(-c2ccc(OCC(=O)NCCCN3CCCC3=O)cc2)cc1 | 21 | 5 | 16 | 99* | -9 | x
CC(=O)c1ccc(NC(=O)C(C)Sc2nnc(-c3ccncc3)n2C2CC2)cc1 (stereo not given) | x | -9 | -4 | -3 | x | 128
CCN(CC)c1ccc(NC(=O)CN2CCN(CC(=O)Nc3ccccc3OC)CC2)cc1 | 10 | 12 | 28 | x | 15 | 101
O=C(NCCCN1CCOCC1)C(=O)NCC1OCCN1S(=O)(=O)c1ccc(Cl)cc1 (stereo not given) | x | x | x | x | x | 95
COc1ccc(-n2c(CCC(=O)O)ccc2-c2ccc(F)cc2)c(OC)c1 | 4 | 10 | 4 | 12 | 23 | 98
CC1CN=C(NS(=O)(=O)c2ccccc2)N1 (stereo not given) | x | x | x | x | x | 110
C(=N\Nc1ccccn1)/c1c[nH]c2ccccc12 | -12 | -2 | 10 | 99* | -9 | 108
CC(C)C(=O)Nc1cc2c3c(c1)CCN3C(=O)CC2 | 33 | -4 | 0 | -9 | 12 | 98
O=C1Cc2ccccc2C(c2ccc(Br)cc2)N1 (stereo not given) | -10 | -9 | -2 | -12 | 0 | 89
COc1ccc(NC(=O)c2cccnc2N2CCCC2)cc1 | 11 | -3 | 9 | 99* | x | 100
Cc1ccc(C(c2c(O)nc3n(c2=O)CCS3)c2c(O)nc3n(c2=O)CCS3)cc1 | 25 | 22 | 10 | 97* | 0 | 108
O=C(NCCc1c[nH]c2ccccc12)C(=O)Nc1ccccc1 | 1 | 18 | 28 | 2 | 2 | 64*
Nc1ccc(N2CCN(C(=O)c3ccco3)CC2)cc1 | 2 | 12 | 13 | 99* | 3 | 103
Cc1ccc2c(C)c(C(=O)Nc3cccnc3)oc2c1C | x | -7 | x | x | x | 112
CCOC(=O)c1c(/N=C/c2cccc([N+](=O)[O-])c2O)sc(C)c1C | 51 | 2 | 18 | 86* | -3 | 83
COc1ccc(N(CC(=O)NCc2cccs2)S(=O)(=O)c2ccc(C(C)=O)cc2)cc1 | x | x | x | x | x | 104
COc1ccc(C(O)C(CN2CCOCC2)c2ccccc2)cc1F (stereo not given) | 17 | 1 | 14 | x | -5 | 104
Cc1noc(NS(=O)(=O)c2ccc(NC(=O)C(C)C)cc2)c1C | 13 | -11 | 21 | 1 | -10 | 100
COc1ccc(C(=O)NC(=S)Nc2ccc(N3CCCC3)cc2)cc1 | 0 | 45 | 6 | -7 | 0 | 19*
CCOc1ccccc1/C=C/c1onc(C)c1S(=O)(=O)N1CCC(C(=O)N2CCCCCC2)CC1 | 27 | -23 | 13 | -4 | 9 | 103
COc1ccc(OCC(O)CN2CCN(c3ccc(OC)cc3)CC2)cc1 (stereo not given) | 20 | 22 | 15 | 99* | -12 | 95
O=C(CSc1nc2ccccc2s1)NC1CCS(=O)(=O)C1 (stereo not given) | 14 | 3 | 8 | 90* | -8 | 102
OCc1ccccc1SSc1ccccc1CO | x | 21 | 17 | 98* | -31 | 100
SMILES | NALP1 inh | Arr AP2 block | NALP3 yeast inh | ALR H2O2 inh | PolyA inhibitor | DSG3 Ab inh
COc1ccc(-c2nc(CN3CCCC(C(=O)NC4CCCC4)C3)c(C)o2)cc1 (stereo not given) | 44* | -4 | 1 | -15 | 14 | 99
COc1cc(CNc2cc(C)ccc2C)cc(OC)c1OC | 39 | -5 | 15 | 99* | 0 | 83
Oc1ccc(N2CCN(Cc3nc4ccccc4[nH]3)CC2)cc1 | -3 | -8 | -6 | 99* | 11 | 114
COc1ccc(Cn2nnnc2CN2CCc3ccccc32)cc1 | 2 | 16 | 17 | -5 | 18 | 100
COc1cc2ccc3c(CCN(C)C)cc(OC)c(OC)c3c2cc1OC | 8 | 7 | 11 | x | 23 | 114
O=C(CN1C(=O)NC2(CCCCC2)C1=O)NCC(=O)Nc1ccc(F)c(F)c1 | x | 5 | -7 | -8 | 7 | 92
CC(C)CN1CCC(=O)N([C@H](COc2ccccc2)c2ccccc2)CC1 | 14 | -6 | 27 | x | 3 | 108
Oc1ccc(Br)cc1CN1CCCCCCC1 | 8 | 4 | -4 | 99* | 30 | 99
Cc1ccc(S(=O)(=O)N2CCOCC2)cc1C(=O)OCCOc1cccc(Cl)c1 | x | -8 | 22 | -17 | -2 | 98
COc1ccc(Cl)cc1N1C(=O)C2CCCN2C1c1ccc(F)cc1 (stereo not given) | 37 | -1 | 7 | -18 | -17 | 101
O=C(CCc1ccc(O)c(O)c1)NNC(=S)Nc1ccc(Br)cc1Cl | -11 | 19 | 10 | 99* | 16 | 102
O=C(Nc1ccc([N+](=O)[O-])cc1)c1ccccc1F | 10 | 2 | 10 | -5 | -14 | 108
COc1cc(/C=C/C=C2/CC/C(=C/C=C/c3ccc(O)c(OC)c3)C2=O)ccc1O | x | 14 | x | x | x | 36*
O=[N+]([O-])c1ccc(-c2cnc(NO)nc2)cc1 | 19 | 11 | 12 | 99* | 23 | 104
Oc1c(Cl)cc(Cl)c2c1NCCC2 | 53* | 28 | 13 | x | -34 | 101
COc1ccc(-c2cc(C(=O)O)[nH]n2)cc1OC | 4 | 1 | 5 | 12 | 10 | 67
Cn1c(SCC(=O)NCCc2ccccc2)nnc1C1CCCCC1 | 14 | 1 | 3 | x | -8 | x
Cc1ccc(/C=N/Nc2nc(C)cc(C)n2)cc1 | -9 | 7 | 16 | -11 | -4 | 111
CC(=O)c1ccc(N2CC(C)(C)C2=O)cc1 | 0 | -12 | 11 | -2 | 6 | 95
CCC(=O)N1c2ccc(S(=O)(=O)N3CCN(C)CC3)cc2CC1C (stereo not given) | 34* | 41 | 3 | -3 | 5 | 120
Cc1cc(C)c(OCC(=O)OCC(=O)NCc2ccco2)c(C)c1 | x | x | x | x | x | 105
CCc1ccc2oc(=O)cc(CN3CCCCC3)c2c1 | 14 | 26 | 0 | 1 | -7 | 111
c1cncc(CN=C2Nc3ccccc3CS2)c1 | -38 | 7 | 13 | 98* | 17 | 112
CCCN1C(=O)c2ccc(C(=O)Nc3ccccc3C(=O)O)cc2C1=O | 8 | 5 | 8 | 97* | -7 | 109
